The values that follow come from ChEMBL document CHEMBL3271975, “Synthesis and biological activity of a series of 1-aryl-3-pyrazolidinones” (J Med Chem, 1976).

Molecules are shown by their SMILES. Activity calls are given as the source filed them. The calls are words filed in the database; no cut-off is given here.

Data set [1] is filed under the species Rattus norvegicus. Briefly: CNS activity in rat assessed as gross behaviour. To be noted: in vivo. The class given is ADME, organism-based.
Data set [2] concerns Rattus norvegicus. The data set is described as follows: Antifertility activity in rat at 5 mg/day administered for 7 days. The class given is functional, organism-based. The essentials: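 Rat antifertility test: 5 mg/rat/day given for 7 days to two female rats.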

As to `CCOC(=O)CCCCCOC1=NN(c2cccc(OC)c2)CC1`, in the data set filed under Rattus norvegicus [1], the Activity result is “Non-toxic”. Also, the result in the data set with Rattus norvegicus [2] was inactive.
On the same counts, the results for `COc1cccc(N2CCC(=O)N2)c1` are “Non-toxic” and “inactive”.
On the same counts, the results for `CCCCOc1cccc(N2CCC(=O)N2)c1` are “Non-toxic” and “inactive”.
On the same counts, the results for `O=C1CCN(c2cccc(C(F)(F)F)c2)N1` are “Non-toxic” and “inactive”.
Regarding `O=C1CCN(c2cccc(Cl)c2)N1`, the Activity result in the data set filed under Rattus norvegicus [1] is given as “Non-toxic”. For the same molecule, in the data set on Rattus norvegicus [2], the result was inactive.
The corresponding values for `CCOC(=O)COC1=NN(c2cccc(C(F)(F)F)c2)CC1` are “Non-toxic” and “inactive”.
On the same counts, the results for `CCOC(=O)COC1=NN(c2cccc(Cl)c2)CC1` are “Non-toxic” and “inactive”.
Consider `COc1cccc(N2CCC(=O)N2CCCC(=O)c2ccc(F)cc2)c1`, for which the Activity entry in the data set filed under Rattus norvegicus [1] was “Non-toxic”. Moreover, the outcome in the data set on Rattus norvegicus [2] was inactive.
On the same counts, the results for `COc1cccc(N2CCC(=O)N2CCCC(O)c2ccc(F)cc2)c1` (stereo not drawn) are “Non-toxic” and “inactive”.
